Data published in publication PMC5955861 (Oncogene, 2018).
Like-named read-outs stand apart in the source and are kept apart here.

Columns and labels:
MOLP-8 GFP = assay: alamarBlue cell proliferation assay; assay type: cell-based; details: Homo sapiens
Summary of the method: (§1)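 Leukemia, lymphoma and myeloma lines (from ATCC or DSMZ, grown per supplier instructions, STR-authenticated; GFP-labelled sublines where stated) were incubated with test compound in 96-well flat-bottom plates. Viability was read by alamarBlue conversion, and EC50 was taken from the concentration-response.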

Kasumi-1 = assay: alamarBlue cell proliferation assay; assay type: cell-based; details: Homo sapiens
Summary of the method: as §1

MM.1R = assay: alamarBlue cell proliferation assay; assay type: cell-based
Summary of the method: as §1

NOMO-1 = assay: alamarBlue cell proliferation assay; assay type: cell-based; details: Homo sapiens
Summary of the method: as §1

SKM-1 = assay: alamarBlue cell proliferation assay; assay type: cell-based; details: Homo sapiens
Summary of the method: as §1

[1] = system: AML primary patient samples; assay: proliferation of ex vivo-treated primary patient samples; assay type: cell-based; details: Homo sapiens
MOLM-13 = assay: alamarBlue cell proliferation assay; assay type: cell-based; details: Homo sapiens
Summary of the method: as §1

RC-K8 = assay: alamarBlue cell proliferation assay; assay type: cell-based; details: Homo sapiens, RCK8
Summary of the method: as §1

MV-4-11B cells = assay: FACS cell cycle profile; assay type: cell-based; details: 72 h, 30 nM and 100 nM
OCI-Ly18 = assay: alamarBlue cell proliferation assay; assay type: cell-based; details: Homo sapiens
Summary of the method: as §1

SU-DHL2 = assay: alamarBlue cell proliferation assay; assay type: cell-based; details: Homo sapiens, SU-DHL-2
Summary of the method: as §1

MOLT-3 = assay: alamarBlue cell proliferation assay; assay type: cell-based; details: Homo sapiens
Summary of the method: as §1

MOLT-4 = assay: alamarBlue cell proliferation assay; assay type: cell-based; details: Homo sapiens
Summary of the method: as §1

CCRF-CEM = assay: alamarBlue cell proliferation assay; assay type: cell-based; details: Homo sapiens
Summary of the method: as §1

DERL-2 = assay: alamarBlue cell proliferation assay; assay type: cell-based; details: T-cell
Summary of the method: as §1

HuT78 = assay: alamarBlue cell proliferation assay; assay type: cell-based; details: Homo sapiens
Summary of the method: as §1

OCI-Ly3 = assay: alamarBlue cell proliferation assay; assay type: cell-based; details: Homo sapiens
Summary of the method: as §1

JEKO-1 = assay: alamarBlue cell proliferation assay; assay type: cell-based; details: Homo sapiens
Summary of the method: as §1

HBL-1 = assay: alamarBlue cell proliferation assay; assay type: cell-based; details: HBL1
Summary of the method: as §1

NCI-H929 = assay: alamarBlue cell proliferation assay; assay type: cell-based; details: Homo sapiens
Summary of the method: as §1

MV-4-11B AML cells = assay: disseminated AML xenograft efficacy study; assay type: in vivo, CIEA-NOG mice; details: MV-4-11B i.v. engrafted
MOLP-8 = assay: alamarBlue cell proliferation assay; assay type: cell-based; details: Homo sapiens
Summary of the method: as §1

THP-1 = assay: alamarBlue cell proliferation assay; assay type: cell-based; details: Homo sapiens
Summary of the method: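 Cell lines from ATCC or DSMZ were cultured per supplier's instructions and STR-authenticated. MV-4-11B is a clone of MV-4-11 carrying heterozygous TP53 c.742C>T (p.R248W). Cells were exposed to test compound in 96-well format, and viability was read after incubation with alamarBlue.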

BRD2/3/4 and BRDT = assay: BROMOscan ligand-binding site-directed competition assay
MV-4-11B GFP = assay: alamarBlue cell proliferation assay; assay type: cell-based
Summary of the method: as §1

SU-DHL4 = assay: alamarBlue cell proliferation assay; assay type: cell-based; details: Homo sapiens, SU-DHL-4
Summary of the method: as §1

CNc1nc(-c2nc3ccc(N4CCN(C)CC4)cc3n2Cc2ccccc2)cn2c(C)nnc12 [BI 894999]
EC50 (MOLP-8 GFP): 21.5 ± 10.8 nM | EC50 (Kasumi-1): 2.8 ± 0.4 nM | EC50 (MM.1R): 2.5 ± 2.1 nM | EC50 (NOMO-1): 5.7 ± 4.1 nM | EC50 (SKM-1): 10.2 ± 1.5 nM | EC50 ([1]; 16/20 AML patient samples): < 10 nM | EC50 ([1]; read-out: BI 894999 EC50, AML Patient 1, risk group Intermediate): 4 nM | EC50 ([1]; read-out: BI 894999 EC50, AML Patient 2, risk group Intermediate): < 1 nM | EC50 ([1]; read-out: BI 894999 EC50, AML Patient 3, risk group Intermediate): 5 nM | EC50 ([1]; read-out: BI 894999 EC50, AML Patient 4, risk group High): 1080 nM | EC50 ([1]; read-out: BI 894999 EC50, AML Patient 5, risk group High): 89 nM | EC50 ([1]; read-out: BI 894999 EC50, AML Patient 6, risk group Intermediate): 2 nM | EC50 ([1]; read-out: BI 894999 EC50, AML Patient 7, risk group Intermediate): 12 nM | EC50 ([1]; read-out: BI 894999 EC50, AML Patient 8, risk group High): 2 nM | EC50 ([1]; read-out: BI 894999 EC50, AML Patient 9, risk group Intermediate): 5 nM | EC50 ([1]; read-out: BI 894999 EC50, AML Patient 10, risk group High): < 1 nM | EC50 ([1]; read-out: BI 894999 EC50, AML Patient 11, risk group High): 18 nM | EC50 ([1]; read-out: BI 894999 EC50, AML Patient 12, risk group Intermediate): 4 nM | EC50 ([1]; read-out: BI 894999 EC50, AML Patient 13, risk group Intermediate): < 1 nM | EC50 ([1]; read-out: BI 894999 EC50, AML Patient 14): < 1 nM | EC50 ([1]; read-out: BI 894999 EC50, AML Patient 15, risk group Intermediate): 1 nM | EC50 ([1]; read-out: BI 894999 EC50, AML Patient 16): < 1 nM | EC50 ([1]; read-out: BI 894999 EC50, AML Patient 17, risk group High): < 1 nM | EC50 ([1]; read-out: BI 894999 EC50, AML Patient 18, risk group Intermediate): < 1 nM | EC50 ([1]; read-out: BI 894999 EC50, AML Patient 19, risk group Intermediate): < 1 nM | EC50 ([1]; read-out: BI 894999 EC50, AML Patient 20, risk group Intermediate): < 1 nM | EC50 (MOLM-13): 12.8 ± 3.4 nM | EC50 (RC-K8): 7.8 ± 0.9 nM | cell cycle effect (MV-4-11B cells): G1 arrest | EC50 (OCI-Ly18): 5.6 ± 0.9 nM | EC50 (SU-DHL2): 10.7 ± 3.2 nM | EC50 (MOLT-3): 14.4 ± 6.5 nM | EC50 (MOLT-4): 40.7 ± 28.7 nM | EC50 (CCRF-CEM): 175 ± 58 nM | EC50 (DERL-2): 10.6 ± 9.5 nM | EC50 (HuT78): 7.1 ± 3.7 nM | EC50 (OCI-Ly3): 8.2 ± 2.3 nM | EC50 (JEKO-1): 7.9 ± 2.1 nM | EC50 (HBL-1): 7.1 ± 5.2 nM | EC50 (NCI-H929): 3.6 ± 2 nM | survival prolongation (MV-4-11B AML cells; daily oral 2 mg/kg): 29.5 days | tumor growth inhibition (TGI) (MV-4-11B AML cells; daily oral 2 mg/kg): 96% | survival prolongation (MV-4-11B AML cells; daily oral 4 mg/kg): 52 days | tumor growth inhibition (TGI) (MV-4-11B AML cells; daily oral 4 mg/kg): 99% | EC50 (MOLP-8): 5.3 ± 2.8 nM | EC50 (THP-1): 6.3 ± 2.9 nM | Kd (BRD2/3/4 and BRDT; BRD2/3/4 and BRDT, 24 bromodomains tested): 0.49 to 1.6 nM | selectivity vs. BRD4-BD1 (BRD2/3/4 and BRDT; other bromodomains of the panel (n = 24) vs. BRD4-BD1): ≥ 200 fold | EC50 (MV-4-11B GFP): 2.9 ± 0.9 nM | EC50 (SU-DHL4): 13.3 ± 4.5 nM
